Laboratory results as given in ChEMBL document CHEMBL1130139, “Synthesis and activity of 6-substituted purine linker amino acid immunostimulants” (1997).
Where “and” joins values, the source holds several entries; their conditions need not be identical. Equal values may be shown once.

How the values were obtained:
Type in all cases: functional
Mus musculus [1] = test: In vivo spleen immunophenotyping (Ly5 cells) assay was performed by injecting 50 mg/Kg of compound intraperitoneally in mice
Summary of the method: (§1)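 Female 6- to 8-week-old C57BL/6 mice were dosed ip once daily for one, four or nine consecutive days, drug in physiological saline. For single dosing, groups of seven were used. Blood and spleen cells were ACK-lysed (pH 7.3, 5 min) and PBS-washed, then stained 45 min on ice with FITC/PE surface-marker antibodies. Cells were fixed in 1% paraformaldehyde and read by flow cytometry as relative subset percentages.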

Mus musculus [2] = test: In vivo blood immunophenotyping (CD4-CD11b+ cells) assay was performed by injecting 25 mg/Kg of compound intraperitoneally in mice; summary of the method: as §1
Mus musculus [3] = test: In vivo blood immunophenotyping (CD8+CD45+ cells) assay was performed by injecting 25 mg/Kg of compound intraperitoneally in mice; summary of the method: as §1
Mus musculus [4] = test: In vivo blood immunophenotyping (NK+CD3+ cells) assay was performed by injecting 50 mg/Kg of compound intraperitoneally in mice; summary of the method: as §1
Mus musculus [5] = test: In vivo spleen immunophenotyping (CD8+CD45+ cells) assay was performed by injecting 100 mg/Kg of compound intraperitoneally in mice; summary of the method: as §1
Mus musculus [6] = test: In vivo blood immunophenotyping (CD8+CD45+ cells) assay was performed by injecting 50 mg/Kg of compound intraperitoneally in mice; summary of the method: as §1
Mus musculus [7] = test: In vivo spleen immunophenotyping (TCR cells) assay was performed by injecting 50 mg/Kg of compound intraperitoneally in mice; summary of the method: as §1
Mus musculus [8] = test: In vivo spleen immunophenotyping (Ly5 cells) assay was performed by injecting 25 mg/Kg of compound intraperitoneally in mice; summary of the method: as §1
Mus musculus [9] = test: In vivo blood immunophenotyping (CD4+CD45+ cells) assay was performed by injecting 50 mg/Kg of compound intraperitoneally in mice; summary of the method: as §1
Mus musculus [10] = test: In vivo spleen immunophenotyping (CD8+CD45+ cells) assay was performed by injecting 0 mg/Kg of compound intraperitoneally in mice; summary of the method: as §1
Mus musculus [11] = test: In vivo immunophenotyping (CD4-CD8- cells) assay was performed by injecting 50 mg/Kg of compound intraperitoneally in mice and blood is collected; summary of the method: as §1
Mus musculus [12] = test: In vivo blood immunophenotyping (NK+CD3- cells) assay was performed by injecting 0 mg/Kg of compound intraperitoneally in mice; summary of the method: as §1
Mus musculus [13] = test: In vivo spleen immunophenotyping (CD8+CD45+ cells) assay was performed by injecting 50 mg/Kg of compound intraperitoneally in mice; summary of the method: as §1
Mus musculus [14] = test: In vivo blood immunophenotyping (CD8+CD45+ cells) assay was performed by injecting 0 mg/Kg of compound intraperitoneally in mice; summary of the method: as §1
Mus musculus [15] = test: In vivo immunophenotyping (CD4+ cells) assay was performed by injecting 0 mg/Kg of compound intraperitoneally in mice and blood is collected; summary of the method: as §1
Mus musculus [16] = test: In vivo immunophenotyping (CD4-CD8- cells) assay was performed by injecting 100 mg/Kg of compound intraperitoneally in mice and blood is collected; summary of the method: as §1
Mus musculus [17] = test: In vivo immunophenotyping (CD4-CD8- cells) assay was performed by injecting 0 mg/Kg of compound intraperitoneally in mice and blood is collected; summary of the method: as §1
Mus musculus [18] = test: In vivo blood immunophenotyping (CD8+CD45+ cells) assay was performed by injecting 100 mg/Kg of compound intraperitoneally in mice; summary of the method: as §1
Mus musculus [19] = test: In vivo blood immunophenotyping (CD4+CD45+ cells) assay was performed by injecting 100 mg/Kg of compound intraperitoneally in mice; summary of the method: as §1
Mus musculus [20] = test: In vivo blood immunophenotyping (NK+CD3- cells) assay was performed by injecting 50 mg/Kg of compound intraperitoneally in mice; summary of the method: as §1
Mus musculus [21] = test: In vivo blood immunophenotyping (CD4-CD11b+ cells) assay was performed by injecting 0 mg/Kg of compound intraperitoneally in mice; summary of the method: as §1
Mus musculus [22] = test: In vivo blood immunophenotyping (NK+CD3- cells) assay was performed by injecting 25 mg/Kg of compound intraperitoneally in mice; summary of the method: as §1
Mus musculus [23] = test: In vivo blood immunophenotyping (CD4+CD45+ cells) assay was performed by injecting 0 mg/Kg of compound intraperitoneally in mice; summary of the method: as §1
Mus musculus [24] = test: In vivo spleen immunophenotyping (TCR cells) assay was performed by injecting 0 mg/Kg of compound intraperitoneally in mice; summary of the method: as §1
Mus musculus [25] = test: In vivo spleen immunophenotyping (CD8+CD45+ cells) assay was performed by injecting 25 mg/Kg of compound intraperitoneally in mice; summary of the method: as §1
Mus musculus [26] = test: In vivo blood immunophenotyping (CD4+CD45+ cells) assay was performed by injecting 25 mg/Kg of compound intraperitoneally in mice; summary of the method: as §1
Mus musculus [27] = test: In vivo blood immunophenotyping (NK+CD3+ cells) assay was performed by injecting 25 mg/Kg of compound intraperitoneally in mice; summary of the method: as §1
Mus musculus [28] = test: In vivo blood immunophenotyping (CD4-CD11b+ cells) assay was performed by injecting 50 mg/Kg of compound intraperitoneally in mice; summary of the method: as §1
Mus musculus [29] = test: In vivo spleen immunophenotyping (TCR cells) assay was performed by injecting 25 mg/Kg of compound intraperitoneally in mice; summary of the method: as §1
Mus musculus [30] = test: In vivo immunophenotyping (CD4-CD8- cells) assay was performed by injecting 25 mg/Kg of compound intraperitoneally in mice and blood is collected; summary of the method: as §1
Mus musculus [31] = test: In vivo blood immunophenotyping (NK+CD3+ cells) assay was performed by injecting 0 mg/Kg of compound intraperitoneally in mice; summary of the method: as §1
Mus musculus [32] = test: In vivo spleen immunophenotyping (Ly5 cells) assay was performed by injecting 0 mg/Kg of compound intraperitoneally in mice; summary of the method: as §1
Mus musculus [33] = species: Mus musculus; test: In vitro cytotoxic T-Lymphocyte (CTL) activity relative to interleukin 2 was obtained at a concentration of 10 e -7 M (++ represents 41 - 60% of interleukin 2)
Summary of the method: (§2)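 Splenocytes from 6- to 8-week-old female C57BL/6 and irradiated (3000 rads) DBA/2 mice, 10⁷ cells, were cultured together in RPMI 1640 with 10% FCS. Culture ran 120 h at 37 °C in 5% CO₂, with [³H]thymidine pulse of an aliquot. Percent specific lysis was scaled to IL 2 (taken as 100%) and scored 0 to ++++ in 20% bands.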

Mus musculus [34] = species: Mus musculus; test: In vitro cytotoxic T-Lymphocyte (CTL) activity relative to interleukin 2 was obtained at a concentration of 10 e -5 M (+ represents 21 - 40% of interleukin 2); summary of the method: as §2
Mus musculus [35] = species: Mus musculus; test: In vitro cytotoxic T-Lymphocyte (CTL) activity relative to interleukin 2 was obtained at a concentration of 10 e -5 M(++ represents 41 - 60% of interleukin 2); summary of the method: as §2
Mus musculus [36] = species: Mus musculus; test: In vitro cytotoxic T-Lymphocyte (CTL) activity relative to interleukin 2 was obtained at a concentration of 10 e -5 M(+ represents 21 - 40% of interleukin 2); summary of the method: as §2
Mus musculus [37] = species: Mus musculus; test: In vitro cytotoxic T-Lymphocyte (CTL) activity relative to interleukin 2 was obtained at a concentration of 10 e -7 M(+ represents 21 - 40% of interleukin 2); summary of the method: as §2
Mus musculus [38] = species: Mus musculus; test: In vitro cytotoxic T-Lymphocyte (CTL) activity relative to interleukin 2 was obtained at a concentration of 10 e -7 M(++ represents 41 - 60% of interleukin 2); summary of the method: as §2
Mus musculus [39] = species: Mus musculus; test: In vitro cytotoxic T-Lymphocyte (CTL) activity relative to interleukin 2 was obtained at a concentration of 10 e -9 M(++ represents 41 - 60% of interleukin 2); summary of the method: as §2
Mus musculus [40] = species: Mus musculus; test: In vitro cytotoxic T-Lymphocyte (CTL) activity relative to interleukin 2 was obtained at a concentration of 10 e -7 M(++ represents 21 - 40% of interleukin 2); details: in the assay text read “+ represents” for “++ represents”; summary of the method: as §2
Mus musculus [41] = species: Mus musculus; test: In vitro cytotoxic T-Lymphocyte (CTL) activity relative to interleukin 2 was obtained at a concentration of 10 e -7 M(++++ represents 81 - 100% of interleukin 2); summary of the method: as §2

CN(C)c1ncnc2c1ncn2CCCCCOC(=O)N[C@@H](CCCNC(=N)N)C(=O)O [BCH-1393] was tested, and the Mean (Mus musculus [1]) was 50.4, the Mean (Mus musculus [2]) was 13.7 and the Mean (Mus musculus [3]) was 11.7 and 8.39. For the same molecule, the Mean (Mus musculus [4]) was 3.25, the Mean (Mus musculus [5]) was 9.13 and the Mean (Mus musculus [6]) was 10.1 and 9.06. It also gave a Mean (Mus musculus [7]) of 45.1, a Mean (Mus musculus [8]) of 54.1 and a Mean (Mus musculus [9]) of 22.1. The Mean (Mus musculus [10]) was 7.81, the Mean (Mus musculus [11]) was 74.7 and the Mean (Mus musculus [12]) was 6.01. For the same molecule, the Mean (Mus musculus [13]) was 8.92, the Mean (Mus musculus [14]) was 8.25 and 6.9 and the Mean (Mus musculus [15]) was 20.9 and 8.1. For the same molecule, the Mean (Mus musculus [16]) was 82.1, the Mean (Mus musculus [17]) was 65.9 and the Mean (Mus musculus [18]) was 9.96. For the same molecule, the Mean (Mus musculus [19]) was 20.6, the Mean (Mus musculus [20]) was 8.14 and the Mean (Mus musculus [21]) was 9.6. For the same molecule, the Mean (Mus musculus [22]) was 5.9, the Mean (Mus musculus [23]) was 17.5 and the Mean (Mus musculus [24]) was 38.9. It also gave a Mean (Mus musculus [25]) of 7.46, a Mean (Mus musculus [26]) of 18.5 and a Mean (Mus musculus [27]) of 5.84. For the same molecule, the Mean (Mus musculus [28]) was 9.68, the Mean (Mus musculus [29]) was 39.8 and the Mean (Mus musculus [30]) was 70.7. For the same molecule, the Mean (Mus musculus [31]) was 3.43 and the Mean (Mus musculus [32]) was 55.5.
For CN(C)c1ncnc2c1ncn2CCSCCOC(=O)NC(CCCNC(=N)N)C(=O)O (single isomer, unassigned), the CTL activity (Mus musculus [33]) was 41 - 60% of interleukin 2.
CNc1ncnc2c1ncn2CCCCCOC(=O)NC(CCCNC(=N)N)C(=O)O (single isomer, unassigned) was tested, and the CTL activity (Mus musculus [34]) was 21 - 40% of interleukin 2.
With N=C(N)NCCCC(NC(=O)OCCCCCn1cnc2cncnc21)C(=O)O (single isomer, unassigned) the CTL activity (Mus musculus [35]) was 41 - 60% of interleukin 2.
CN(C)c1ncnc2c1ncn2C[C@H]1CC[C@@H](COC(=O)N[C@@H](CCCNC(=N)N)C(=O)O)CC1 was tested, and the CTL activity (Mus musculus [36]) was 21 - 40% of interleukin 2.
CN(C)c1ncnc2c1ncn2CCCCCOC(=O)NCC(=O)O was tested, and the CTL activity (Mus musculus [37]) was 21 - 40% of interleukin 2.
In the case of CN(C)c1ncnc2c1ncn2CCCCCOC(=O)CCN, the CTL activity (Mus musculus [38]) is reported as 41 - 60% of interleukin 2.
With CN(C)c1ncnc2c1ncn2CCCCOC(=O)N[C@@H](CCCNC(=N)N)C(=O)O the CTL activity (Mus musculus [39]) was 41 - 60% of interleukin 2.
With CN(C)c1ncnc2c1ncn2CCCCCOC(=O)NC(CCCNC(N)=O)C(=O)O (configuration not stated) the CTL activity (Mus musculus [36]) was 21 - 40% of interleukin 2.
For N=C(N)NCCC[C@H](NC(=O)OCCCCCn1cnc2c(N3CCC3)ncnc21)C(=O)O, the CTL activity (Mus musculus [40]) was 21 - 40% of interleukin 2.
N=C(N)NCCCC(NC(=O)OCCCCCn1cnc2c(NN)ncnc21)C(=O)O (single isomer, unassigned) was tested, and the CTL activity (Mus musculus [41]) was “++”.
